Results: ChEMBL document CHEMBL1800052, “Regioselective Suzuki coupling of dihaloheteroaromatic compounds as a rapid strategy to synthesize potent rigid combretastatin analogues” (J Med Chem, 2011)
Calls of active or inactive are those of the source. No cut-off for these calls is given here.

What was measured:
SH-SY5Y [1] = experiment: Cytotoxicity against human SH-SY5Y cells assessed as cell viability at 1 uM after 48 hrs by MTT assay; type: functional; details: read-out: Activity
Summary of the method: (§1)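 SH-SY5Y cells in 50% DMEM/50% F-12 with 10% FBS, 2 mM L-glutamine, penicillin and streptomycin, grown 48 h with or without compound. Cells were washed in Locke's solution (pH 7.6), given MTT (250 μg/mL) for 30 min at 37 °C, solubilized in isopropyl alcohol/HCl, and read at 570 nm. Single-point values are % viable cells at 1 μM. IC50s come from fitted full concentration-response curves; mean ± SD of 12 determinations from 3 experiments.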

HeLa [2] = experiment: Cell cycle arrest in human HeLa cells assessed as accumulation at G2/M phase at 3 times IC50 value after 16 hrs using propidium iodide staining by FACS analysis; type: functional, cell-based
Summary of the method: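 Cells were treated 16 h with vehicle or 3 × IC50 compound, washed in PBS, fixed in ice-cold 30:70 PBS/EtOH, and stored at −20 °C. They were then treated with RNase (100 μg/mL) for 30 min at RT and stained with propidium iodide (100 μg/mL) in PBS with 5 mM EDTA for 30 min in the dark. DNA content was read by flow cytometry, representative of three experiments.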

SH-SY5Y [3] = experiment: Cytotoxicity against human SH-SY5Y cells assessed as cell viability after 48 hrs by MTT assay; type: functional, cell-based; summary of the method: as §1
[4] = biological target: T1, Tubulin alpha (Homo sapiens) (UniProt P0DPH7+P68366+Q71U36+P68363+Q9BQE3+Q6PEY2+A6NHL2+Q9NY65); experiment: Inhibition of tubulin alpha polymerization in human HeLa cells assessed as decreased pelletable tubulin alpha fraction at 3 times IC50 value after 16 hrs by Western blotting in presence of paclitaxel; type: cell-based
Summary of the method: (§2)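 Cells were grown 16 h with or without drug (3 × IC50), trypsinized, and lysed 10 min at RT in hypotonic buffer (20 mM Tris-HCl pH 6.8, 1 mM MgCl2, 2 mM EGTA, 0.5% NP-40, protease inhibitors) containing 4 μg/mL paclitaxel. Protein-normalized lysate (50 μg) was spun at 13 000 rpm for 15 min. Pellet (polymerized) and supernatant (free) fractions were run on 10% SDS-PAGE and blotted with anti-α-tubulin, read by chemiluminescence.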

HeLa [5] = experiment: Cytotoxicity against human HeLa cells assessed as cell viability after 48 hrs by MTT assay; type: functional, cell-based
[6] = Inhibition of tubulin alpha polymerization; details: concentration not given here
[7] = biological target: T1, Tubulin alpha (Homo sapiens); experiment: Inhibition of tubulin alpha polymerization in human HeLa cells assessed as increase in soluble tubulin alpha fraction at 3 times IC50 value after 16 hrs by Western blotting in presence of paclitaxel; type: cell-based; summary of the method: as §2
[8] = biological target: T1, Tubulin alpha (Homo sapiens); experiment: Inhibition of tubulin alpha in human SH-SY5Y cells assessed as inhibition of tubulin alpha polymerization at 3 times IC50 value after 24 hrs by immunofluorescence; type: cell-based
Summary of the method: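 Cells were fixed in 3.7% paraformaldehyde for 20 min, permeabilized in ice-cold 80% MeOH, and blocked with 0.2% fish gelatine. Staining used anti-α-tubulin (1:1000, 20 min RT), then Alexa 488 anti-mouse with DRAQ5 nuclear stain. Imaging was by confocal microscopy with a 63× oil objective.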

SMILES	viability at 1 µM (SH-SY5Y [1]) [%]	IC50 (SH-SY5Y [3]) [nM]	IC50 (HeLa [5]) [nM]	further results
COc1cc(-c2cscc2-c2cnc3ccccc3c2)cc(OC)c1OC	45			
COc1ccc(-c2occc2-c2cc(OC)c(OC)c(OC)c2)cc1O	20	9.4	20	Activity (HeLa [2]): Active; inhibition [4]: Active; inhibition [6]: 50%; inhibition [7]: Active
COc1cc(-c2cscc2-c2ccc(O)cc2)cc(OC)c1OC	93			
COc1cc(-c2cscc2-c2ccc3c(c2)OCO3)cc(OC)c1OC	65			
COc1ccc(-c2ccoc2-c2cc(OC)c(OC)c(OC)c2)cc1	23	28	17	
COc1cc(-c2cscc2-c2ccc(C)c(F)c2)cc(OC)c1OC	30	310	420	Activity (HeLa [2]): Active
COc1cc(-c2cscc2-c2ccc(C)c(C)c2)cc(OC)c1OC	84			
COc1ccc(C2=C(c3cc(OC)c(OC)c(OC)c3)CCC2)cc1O	33	37	300	Activity (HeLa [2]): Active; inhibition [4]: Active; tubulin polymerization inhibition (qualitative call) [8]: Active; inhibition [7]: Active
COc1cc(-c2cscc2-c2cccc3ccccc23)cc(OC)c1OC	83			
COc1cc(-c2cscc2-c2ccc(Cl)c(C(F)(F)F)c2)cc(OC)c1OC	91			
COc1cc(-c2cscc2-c2cc(OC)c(OC)c(OC)c2)cc(OC)c1OC	91			
COc1cc(-c2cscc2-c2cccc([N+](=O)[O-])c2)cc(OC)c1OC	108			
COc1ccc(-c2cscc2-c2cc(OC)c(OC)c(OC)c2)cc1O	29	79	200	Activity (HeLa [2]): Active; inhibition [4]: Active; tubulin polymerization inhibition (qualitative call) [8]: Active; inhibition [7]: Active
COc1ccc(-c2cscc2-c2cc(OC)c(OC)c(OC)c2)cc1C	80			
COc1cc(-c2cscc2-c2cccc(C(F)(F)F)c2)cc(OC)c1OC	91			
COc1ccc(/C=C\c2cc(OC)c(OC)c(OC)c2)cc1O [COMBRETASTATIN A4]	23	2.3	1.7	Activity (HeLa [2]): Active; inhibition [4]: Active; tubulin polymerization inhibition (qualitative call) [8]: Active; inhibition [7]: Active

SMILES	viability at 1 µM (SH-SY5Y [1]) [%]	IC50 (SH-SY5Y [3]) [nM]	IC50 (HeLa [5]) [nM]	further results
COc1ccc(-c2cscc2-c2cc(OC)c(OC)c(OC)c2)c(OC)c1	90			
COc1ccc(-c2cscc2-c2cc(OC)c(OC)c(OC)c2)cc1F	52			
COc1cccc(-c2cscc2-c2cc(OC)c(OC)c(OC)c2)c1F	28	330	430	
COc1ccc(-c2cscc2-c2cc(OC)c(OC)c(OC)c2)cc1	31	480	420	
COc1cc(-c2cscc2-c2ccc(OC(F)(F)F)cc2)cc(OC)c1OC	93			
COc1ccc(-c2occc2-c2cc(OC)c(OC)c(OC)c2)cc1	24	34	170	tubulin polymerization inhibition (qualitative call) [8]: Active
COc1cc(-c2cscc2-c2cccc(OC)c2OC)cc(OC)c1OC	90			
COc1cc(-c2cscc2-c2ccc(SC)cc2)cc(OC)c1OC	51			
COc1ccc(-c2cscc2-c2cc(OC)c(OC)c(OC)c2)cc1OC	94			
COc1cccc(-c2cscc2-c2cc(OC)c(OC)c(OC)c2)c1	49			
COc1cc(-c2cscc2-c2ccc3c(c2)OCCO3)cc(OC)c1OC	27	350	420	Activity (HeLa [2]): Active
COc1ccc(-c2ccoc2-c2cc(OC)c(OC)c(OC)c2)cc1O	23	2.4	3.1	Activity (HeLa [2]): Active; inhibition [4]: Active; tubulin polymerization inhibition (qualitative call) [8]: Active; inhibition [7]: Active
COc1cc(-c2cscc2-c2cccc3ncccc23)cc(OC)c1OC	100			
COc1cc(-c2cscc2-c2cccnc2)cc(OC)c1OC	109			
COc1cc(-c2cscc2-c2cccc(C#N)c2)cc(OC)c1OC	97			
COc1ccc(-c2cscc2-c2cc(OC)c(OC)c(OC)c2)cn1	82			
